Source: PubChem BioAssay (several laboratories)
Compounds with a hit are over-represented: about 1.2% of the library has one in this group of screens.
NPR2 activator = GC-B (human) receptor activation. hit rate 0.11% among 370,000. P20594. HEK293-GC-B cells, CNP EC30, cGMP TR-FRET; 0% at EC30 CNP, 100% saturating CNP. activation, % at 10 µM. AID 1920062;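 active = activation at 10 µM reaching about 35% in either raw or pattern-adjusted values, limit read from the data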
HCV core dimer = HCV core protein dimerization inhibition. TR-FRET GST/Flag-core106 dimerization, 1536-well. inhibition, % at 5 µM. hit rate 0.33% among 300,000. AID 1899;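 active = inhibition above the mean of all tested compounds plus 3 SD, set per screening campaign, cut at about 45% in these data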
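Material: GST/Flag-tagged HCV core106 proteins. Incubation: 4 h, 22.5 °C incubation. Read-out basis: inhibition (%) from 671 over 617 nm ratio. Measured by: TR-FRET, excitation 340 nm, emission 617 and 671 nm.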
Fh CTSL1 inh = counter-screen for PFM18AAP inhibitors: inhibitors of F. hepatica cathepsin L1 | recombinant F. hepatica cathepsin L1, Z-Leu-Arg-MCA fluorescence | inhibition, % at 5.96 µM | hit rate 0.49% among 300,000 | AID 1906;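 active = inhibition above the mean of all tested compounds plus 3 SD, set per screening campaign, cut at about 17% in these data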;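 also: 0% = plate median of test compound wells and 100% = 1 µM Z-Phe-Ala-diazomethylketone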
ARFGAP1 inhibitor = inhibits rat ARF GTPase activating protein 1 | Q62848 | Arfgap1-stimulated ARF1 GTP hydrolysis, GDP FP detection | inhibition, % at 16.5 µM | hit rate 0.26% among 360,000;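 active = inhibition above a per-plate limit, mean inhibition of low control wells plus 3 SD, cut at about 25% in these data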;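 also: 0% = DMSO wells with enzyme and 100% = wells lacking Arfgap1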
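Assay system: Rat Arfgap1 GAP domain (His6, aa 1-136), purified enzyme | Buffer or medium: HEPES 25 mM pH 7.5, NaCl 150 mM, MgCl2, DTT | Schedule: GTP hydrolysis reaction 2 h at 25 °C | Signal: FP of antibody-bound GDP Alexa 633 tracer, ex 620/em 688 nm | Measure: Percent inhibition of Arfgap1-stimulated GTP hydrolysis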
GC-A act = GC-A (human) enzyme activation | P16066 | HEK293 GC-A cells, cGMP TR-FRET, EC30 ANP; 0% at EC30 ANP, 100% saturating ANP | hit rate 0.14% among 370,000 | activation, % at 10 µM | AID 1671463; in the data active = activation above about 40%
Target sequence (P16066 whole entry, looked up): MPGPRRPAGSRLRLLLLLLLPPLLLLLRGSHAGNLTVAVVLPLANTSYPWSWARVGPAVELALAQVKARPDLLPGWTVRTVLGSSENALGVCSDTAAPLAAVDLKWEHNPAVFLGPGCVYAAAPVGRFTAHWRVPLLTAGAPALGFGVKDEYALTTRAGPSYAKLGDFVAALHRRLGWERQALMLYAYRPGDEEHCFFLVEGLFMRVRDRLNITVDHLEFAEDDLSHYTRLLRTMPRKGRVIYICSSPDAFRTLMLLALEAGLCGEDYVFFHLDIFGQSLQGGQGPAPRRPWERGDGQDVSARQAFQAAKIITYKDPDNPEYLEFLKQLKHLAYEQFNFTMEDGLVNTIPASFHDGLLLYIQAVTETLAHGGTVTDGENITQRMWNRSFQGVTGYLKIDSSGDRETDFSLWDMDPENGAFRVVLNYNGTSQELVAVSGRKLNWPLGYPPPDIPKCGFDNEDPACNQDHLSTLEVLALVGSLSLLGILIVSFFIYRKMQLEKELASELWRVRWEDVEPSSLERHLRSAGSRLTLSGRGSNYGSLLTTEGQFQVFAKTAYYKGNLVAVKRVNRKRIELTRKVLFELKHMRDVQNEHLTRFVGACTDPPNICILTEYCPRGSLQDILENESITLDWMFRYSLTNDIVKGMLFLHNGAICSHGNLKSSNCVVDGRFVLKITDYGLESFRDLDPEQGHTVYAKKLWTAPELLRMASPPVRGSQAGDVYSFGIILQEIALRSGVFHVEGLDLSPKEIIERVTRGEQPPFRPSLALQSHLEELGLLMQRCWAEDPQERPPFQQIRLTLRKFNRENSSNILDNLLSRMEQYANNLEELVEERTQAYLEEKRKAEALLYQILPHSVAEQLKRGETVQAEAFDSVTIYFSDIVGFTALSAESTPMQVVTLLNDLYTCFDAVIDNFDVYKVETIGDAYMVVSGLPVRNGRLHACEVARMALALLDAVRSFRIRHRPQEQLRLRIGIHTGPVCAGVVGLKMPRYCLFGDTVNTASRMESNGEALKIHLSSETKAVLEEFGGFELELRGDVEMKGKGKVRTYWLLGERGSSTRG
ASAP1 GAP inh = ASAP1 ArfGAP inhibition. ASAP1-stimulated ARF1 GTP hydrolysis, GDP FP detection. hit rate 0.19% among 360,000. AID 624377. inhibition, % at 16.5 µM. Q9ULH1; in the data active = inhibition above about 25%;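 also: 0% = vehicle with enzyme and substrate and 100% = no enzyme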
ARFGAP1 inh conf = confirmation of rat ARFGAP1 inhibitors; shares compounds with ARFGAP1 inhibitor; ARFGAP1-stimulated ARF1 GTP hydrolysis, GDP tracer FP; inhibition, % at 16.5 µM; hit rate 30% among 890; AID 651608;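 active = average inhibition over triplicates above the hit cutoff set in the earlier primary screen, cut at about 25% in these data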;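 also: 0% = Arfgap1 plus ARF1-GTP with DMSO and 100% = wells lacking Arfgap1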
An asterisk follows results filed as active; . = no result shown; ! = not confirmed by another sample.

SMILES	NPR2 activator	HCV core dimer	Fh CTSL1 inh	ARFGAP1 inhibitor	GC-A act	ASAP1 GAP inh	ARFGAP1 inh conf
O=C(CCCNC(=O)/C(=C/c1ccccc1F)NC(=O)c1ccccc1)OCc1ccccc1	-4.7	10.2	0.6	26.8*	-5.4	-4.6	3.6
CC[C@@]1(O)C(=O)OCc2c1cc1n(c2=O)Cc2cc3c(CN(C)C)c(O)ccc3nc2-1	13.9	5.8	-10.0	24.9*	53.0*	24.3	7.6
O=C(c1ccncc1)N1CCC(Oc2cccnc2)CC1	0.9	.	.	.	1.1	.	.
Fc1ccc(-c2nn(-c3ccccc3)cc2CNCc2ccccc2)cc1	-8.4	-10.9	-1.0	7.8	-2.4	-3.0	.
COc1ccc(CCNC(=O)c2cc3c(=O)n4ccccc4nc3n(CCCN3CCOCC3)c2=N)cc1OC	3.5	-3.0	2.5	0.5	9.8	-7.6	.
COc1ccc(/C=C2/C(=O)ON=C2C)cc1Cl	25.5	7.4	1.1	13.0	36.4	-5.1	.
CCNC(=O)N1C(=O)C2(OCCO2)c2cc(Br)ccc21	4.8	-4.0	-1.0	-0.1	-5.2	3.1	.
COc1ccc(C(=O)N[C@H](C(=O)Nc2ccc(S(=O)(=O)N3CCOCC3)cc2)C(C)C)cc1	-5.6	1.6	-4.6	25.1*	-1.4	7.7	2.9
CC(C)(CO)CNC1CCCN(C2Cc3ccccc3C2)C1 (stereo not given)	3.4	-6.2	-4.5	24.7*	0.8	7.3	2.7
CCNC(=O)NC(=O)C(C)Sc1nc2cc(C(=O)OC)ccc2c(=O)n1-c1ccccc1 (stereo not given)	-0.5	9.7	2.5	26.6*	-1.5	-1.4	5.9
O=C(O)CCCC(=O)N1N=C(c2c(-c3ccccc3)c3cc(Cl)ccc3[nH]c2=O)CC1c1cccs1 (stereo not given)	4.4	-0.5	5.0	-2.7	-1.2	-4.4	.
CCN(CC)CCNC(=O)c1ccc(NC(=O)c2cc(-c3ccco3)nc3ccccc23)cc1	2.9	34.4	1.3	25.5*	-0.1	4.4	1.1
O=C(NCc1ccncc1)Nc1ccc(Cc2ccc(NC(=O)NCc3ccncc3)cc2)cc1	1.3	.	.	27.1*	3.2	-1.8	56.5*
O=C(CN(c1ccc(F)cc1)S(=O)(=O)c1ccc2c(c1)OCCO2)Nc1ccc2c(c1)OCO2	0.8	10.1	5.7	26.6*	-3.2	13.6	3.5
CCOC(=O)C1(C)CCCN1C(=O)c1ccc2ccccc2c1 (stereo not given)	4.7	.	.	-0.8	-0.1	11.0	.
COc1ccc(C(=O)Nc2cccc(-c3ccc(N4CCOCC4)nn3)c2)cc1OC	5.5	-6.2	2.6	29.3*	4.3	0.1	13.8
O=C(Nc1nnc(Cc2ccc([N+](=O)[O-])cc2)s1)Nc1ccccc1F	-1.0	1.4	-1.0	60.2*	-6.3	-2.9	19.0
Cc1cccc(N2CCN(C(=S)c3ccc(-c4ccccc4[N+](=O)[O-])o3)CC2)c1	-5.8	4.1	1.2	11.9	-0.4	7.8	.
C=CCNC(=S)N/N=C/c1cn(C)c2ccccc12	9.6	-4.0	4.7	-12.0	9.9	-7.1	.
CC12CCC(=O)N1C(C(=O)NCCN1C(=O)S/C(=C\c3ccc(OC(F)F)cc3)C1=O)CS2 (stereo not given)	-2.4	-2.9	4.6	24.6*	-2.6	-1.5	4.6
CCN1CCN(c2ccc(S(=O)(=O)N3CCCCC3)cc2NC(=O)/C=C/c2ccc([N+](=O)[O-])cc2)CC1	0.3	4.0	6.8	42.5*	-5.2	28.6*	45.4*
CC(C)N1Cc2nnn(Cc3ccccc3)c2-c2ccccc2S1(=O)=O	-3.5	.	.	.	-5.5	.	.
CCn1c(C(C)NC(=O)Cc2ccccc2)nc2ccccc21 (stereo not given)	-5.1	1.3	1.0	-12.2	-4.8	-9.1	.
COc1ccc(C(C(=O)NC2CCCCC2)N(CC2CCCO2)C(=O)C2COc3ccccc3O2)cc1OC (stereo not given)	-1.3	5.3	3.6	8.2	-12.8	8.0	.
O=C1c2ccccc2C(Nc2ccc(F)c(Cl)c2)N1Cc1ccco1 (stereo not given)	-10.8	35.3	0.0	-3.4	-4.0	17.9	.
SMILES	NPR2 activator	HCV core dimer	Fh CTSL1 inh	ARFGAP1 inhibitor	GC-A act	ASAP1 GAP inh	ARFGAP1 inh conf
CCn1c2ccccc2c2cc(NC(=O)CSc3nnc(-c4cccc(OC)c4)n3N)ccc21	-14.8	4.4	4.6	31.0*	-9.6	0.6	26.5*
CCOC(=O)Cn1c(=O)cc(C)c2cccc(C)c21	.	0.7	2.1	29.7*	.	5.5	4.5
COC(=O)c1sc(N2C(=O)C(O)=C(C(=O)c3ccc(C)o3)C2c2ccc([N+](=O)[O-])cc2)nc1C (stereo not given)	-3.4	13.0	1.7	3.8	0.5	13.2	.
COc1ccc(N2CCN(c3nc(=S)n(-c4ccccc4)c(C)c3C(C)=O)CC2)cc1	4.0	-5.5	-2.4	-6.2	6.2	13.9	.
CCOc1ccc(CNC(=O)Cn2nc(C)c3c(C)n(-c4ccc(C)cc4)nc3c2=O)cc1	0.0	10.6	-0.3	33.6*	-2.3	6.5	2.4
COC(=O)c1ccc(N2CCN(C)CC2)c(NC(=O)COc2ccc(OC)cc2)c1	3.6	-1.9	-2.1	-7.3	6.2	6.5	.
CNS(=O)(=O)c1cccc(C(=O)NCC(c2cccs2)N2CCOCC2)c1 (stereo not given)	4.4	1.6	-4.7	26.2*	0.9	1.5	-0.7
CCCn1c2ccccc2c2cnn(CC(=O)NCCOC)c(=O)c21	7.0	.	.	-4.3	0.8	-15.2	.
CCOC(=O)C(=CNc1ccc(Cl)cn1)C(=O)OCC	3.0	-5.2	6.5	-6.4	1.2	-14.0	.
COc1cccc(-c2csc(N3CCN(C(=O)Nc4ccc(Cl)cc4)CC3)n2)c1	-0.8	11.8	2.9	28.1*	1.1	3.0	5.8
CN(c1ccc(OCC(=O)Nc2ccc3[nH]c(=O)[nH]c3c2)cc1)S(=O)(=O)c1ccc(Cl)cc1	-2.9	7.0	-4.7	30.2*	-2.3	8.7	-11.4
Nc1ncnc2c1C1(CCCCC1)Cc1ccccc1-2	-12.7	-4.0	-3.3	6.5	-7.7	1.0	.
Cc1nc(-c2cccc(S(=O)(=O)N3CC(C)CC(C)C3)c2)cs1 (stereo not given)	2.0	9.5	-1.1	26.5*	2.9	-10.7	2.4
CC1Cc2ccccc2N1C(=S)NC1CCCC1 (stereo not given)	8.4	-9.1	1.2	-3.1	2.0	-8.5	.
C/C=C\C=C/C(=O)Nc1cccc(C2=NOC3(C2)C[C@@H](C(N)=O)N(C(=O)/C=C/C=C\C)C3)c1 (stereo not given in full)	.	39.3	4.6	.	.	.	.
Cc1nc(-c2cccc(S(=O)(=O)N3CC(C)OC(C)C3)c2)cs1 (stereo not given)	5.8	0.6	-0.7	7.7	-1.7	-5.8	.
